Tests used:
[1] = test system: PC-12; assay: Effective dose to protect PC12 cells from beta-Amyloid (BA) insult was determined using MTT reduction assay; type: functional; settings: Rattus norvegicus, read-out: ED50 (the source's name)
Outline: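 PC12 cells in high-glucose DMEM with 10% horse serum, 5% fetal calf serum and 1% penicillin/streptomycin were plated overnight. They were then co-incubated 24 h with βA(1-42) (DMSO stock) and test compound at five concentrations, final DMSO <1%. MTT was added for 1 h at 37 °C, then lysing buffer overnight at 37 °C, and OD read at 570 nm. Viability was referenced to DMSO-only and βA-only wells. ED50 came from dose–response curves; curcumin was the positive control.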

[2] = test system: IMR-32; assay: Effective dose to protect IMR-32 cells from beta-Amyloid (BA) insult was determined using MTT reduction assay; type: functional; settings: Homo sapiens, read-out: ED50 (the source's name)
Outline: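 IMR-32 human neuroblastoma cells in Minimum Essential Medium with Earle's salts and L-glutamine, 10% fetal bovine serum and 1% penicillin/streptomycin were run as in the PC12 protocol. Cells were co-exposed 24 h to βA(1-42) and test compound at five concentrations, final DMSO <1%. MTT was reduced for 1 h at 37 °C, then lysed overnight, with OD read at 570 nm. ED50 came from dose–response curves.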

| SMILES | EC50 [1] [µM] | EC50 [2] [µM] |
| --- | --- | --- |
| CCCCCC/C=C/C(=O)CCc1ccc(O)c(OC)c1 | 8.6 | 12 |
| CCCCCCCCC/C=C/C(=O)CCc1ccc(O)c(OC)c1 | 1.8 | 3.3 |
| CCCCCCCC/C=C/C(=O)CCc1ccc(O)c(OC)c1 | 4.4 | 6.2 |
| CCCC/C=C/C(=O)CCc1ccc(O)c(OC)c1 | 29 | 37.4 |
| CCCCCCCCCCC/C=C/C(=O)CCc1ccc(O)c(OC)c1 | 0.2 | 0.5 |
| CCCCCCC/C=C/C(=O)CCc1ccc(O)c(OC)c1 | 5.9 | 8.8 |
| CCC/C=C/C(=O)CCc1ccc(O)c(OC)c1 | 45.9 | 61.2 |
| CCCCCCCCCC/C=C/C(=O)CCc1ccc(O)c(OC)c1 | 0.5 | 1.4 |
| COc1cc(/C=C/C(=O)CC(=O)/C=C/c2ccc(O)c(OC)c2)ccc1O [CURCUMIN] | 17.1 | 23.9 |
| CCCCC/C=C/C(=O)CCc1ccc(O)c(OC)c1 [SHOGAOL] | 16.3 | 24.2 |
| COc1cc(CCC(C)=O)ccc1O [ZINGERONE] | > 129 | > 129 |

Source: ChEMBL document CHEMBL1147607, “Side-chain length is important for shogaols in protecting neuronal cells from beta-amyloid insult” (2004)
